Only some compounds are listed: those with a hit (about 1.1% of all), similar ones and a draw of the others.
ABCB6 inh 2 = blocks the human ABCB6 transporter | K562-ABCB6 porphyrin accumulation, flow cytometry, 1 h; active compounds read low | fluorescence ratio to DMSO, % at 10 µM | 0.19% of 360,000 active;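 active = fluorescence ratio to DMSO below 75%, the collection mean minus 3 SD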;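 also: signal is porphyrin accumulated inside mitochondria; 100% equals median channel fluorescence of DMSO control wells; lower ratio means ABCB6 inhibition with less porphyrin fluorescence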
iPSC survival up = hiPSC single-cell survival enhancement; ATPlite luminescence; 100% = ROCK inhibitor wells, 0% = DMSO; survival enhancement, % at 20 µM; 0.044% of 360,000 active; in the data active = survival enhancement above about 18%;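 also: cells exposed to compounds for 16 hours before the ATP read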
FAS-TE inh = FAS thioesterase (human) inhibition | 0.67% of 360,000 active | inhibition, % at 15 µM | recombinant FAS-TE, OMFH fluorogenic substrate, fluorescence endpoint;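 active = compounds whose normalised, plate-corrected inhibition of enzyme fluorescence in the single-dose primary screen is 50% or more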;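 also: 0% = DMSO with enzyme and 100% = substrate without enzyme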
SENP1 FRET inh = blocks the human SENP1 SUMO protease catalytic domain; recombinant SENP1 catalytic domain, CyPet-SUMO1-YPet FRET cleavage; Q9P0U3; 0.21% of 360,000 active; inhibition, % at 10 µM; AID 624204;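 active = inhibition at least 30% at 10 µM, raw YFP signal under a set limit, fluorescence ratio 0.5 to 1.5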;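 also: 0% = enzyme with DMSO and 100% = no enzyme wells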
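Test system: hSENP1 catalytic domain, recombinant; Amount: 20 pM final SENP1 enzyme; Medium: Tris pH 8 buffer plus EDTA, NaCl, BME, BSA, NP40, catalase; Schedule: 50 min enzyme reaction, room temperature, light-protected; Technique: FRET fluorescence in CFP and YFP emission channels; Controls: no-enzyme wells low, DMSO-plus-enzyme wells high control.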
SENP1 inh conf = confirmation of human SENP1 SUMO protease inhibitors; shares compounds with SENP1 FRET inh; recombinant SENP1, CyPet-SUMO1-YPet FRET cleavage; inhibition, % at 10 µM; 34% of 520 active; AID 651678; in the data active = inhibition mostly above about 35%, no sharp cut-off; inactive = mostly below about 32%;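 also: 0% = enzyme with DMSO and 100% = no enzyme control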
SENP1 kinetic = SENP1 (human) inhibition, kinetic confirmation; AID 651690; 26% of 520 active; inhibition, % at 10 µM; shares compounds with SENP1 FRET inh; recombinant SENP1, CyPet-SUMO1-YPet FRET kinetic cleavage; in the data active = inhibition mostly above about 32%, no sharp cut-off; inactive = mostly below about 29%;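 also: 0% = DMSO with enzyme and 100% = no enzyme substrate only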
* hit, by the source's call; / = no result shown.

SMILES	ABCB6 inh 2	iPSC survival up	FAS-TE inh	SENP1 FRET inh	SENP1 inh conf	SENP1 kinetic
CN1C(=O)C2(OCC(CO)([N+](=O)[O-])CO2)c2ccccc21 (stereo not drawn)	99	2	-3	0	/	/
CCOC(=O)c1cc2c(c(CCO)n1)[C@@H](CCO)N(S(=O)(=O)C(C)(C)C)C2	99	2	-7	4	/	/
CC(=O)n1c2ccccc2c2c1c1ccccc1n2C	98	5	-13	75*	-13	-11
CC(=O)NN1C(=O)/C(=C\c2ccccc2)SC1=S	100	0	-10	4	/	/
COc1ccc(-c2ccc3c(c2)S(=O)(=O)c2cccc(C(=O)NCc4ccccc4Cl)c2C3=O)cc1OC	105	-2	-10	58*	15	17
CC(C)CN(C(=O)c1cccc(S(=O)(=O)N2CCN(Cc3ccccc3)CC2)c1)C1CCS(=O)(=O)C1 (stereo not drawn)	88	0	-2	2	/	/
CC(C)CCN(C(=O)C1=COCCO1)c1c(N)n(Cc2ccccc2)c(=O)[nH]c1=O	98	0	-7	34*	9	6
CC1=NN(C(N)=S)C(=O)C1N=Nc1ccccc1C(=O)O (stereo not drawn)	100	2	-4	1	/	/
CCSc1ncc(Cl)c(C(=O)Nc2sc3c(c2C(=O)NCc2cccnc2)CCCC3)n1	93	2	4	41*	62*	44*
Nc1ccc2c(c1)C(=O)N(CCCC(=O)O)C2=O	102	0	-9	74*	56*	28
Cc1ccc(-c2nc3ncccn3c2NC2CCCCC2)o1	102	-1	-4	63*	54*	36
CCc1nnc(NC(=O)CCN2C(=O)/C(=C/c3cc(OC)c(OC)c(OC)c3)SC2=S)s1	101	0	-11	48*	39*	29
Cn1c(=O)c2c(-c3ccccc3)n(-c3ccc(N)cc3)cc2n(C)c1=O	98	-1	-2	45*	24	9
COCCN(Cc1nc2ccccc2c(=O)[nH]1)C(=O)COc1ccccc1-c1ccccc1	103	0	7	-3	/	/
CC(=O)N1C[C@H]2CON(C)[C@H]2C[C@H]1c1ccc(-c2cccnc2)cc1	95	5	-7	4	/	/
O=C(COC(=O)c1cc([N+](=O)[O-])ccc1N1CCOCC1)NC1CCS(=O)(=O)C1 (stereo not drawn)	98	0	16	5	/	/
COC(=O)Nc1sc2c(c1C(N)=O)CCC(C)C2 (stereo not drawn)	98	0	-2	41*	-8	2
Cc1ccc(-c2nc3ncccn3c2Nc2ccc3c(c2)OCCO3)o1	89	-1	3	53*	19	14
CC(=O)Nc1ccc(S(=O)(=O)N(C)c2ccc(OCC(=O)OCC(=O)NCc3ccco3)cc2)cc1	100	0	1	1	/	/
CCSc1nc2ccccc2n1Cc1ccccc1F	86	4	6	-2	/	/
CCN=c1scc(-c2cccs2)n1/N=C/c1cc(OC)ccc1O	93	-3	28	52*	146*	82*
Cc1cc(NC(=O)CCC(=O)N(CC(=O)NCC2CCCO2)c2ccc(F)c(Cl)c2)no1 (stereo not drawn)	96	-1	-4	0	/	/
Cc1cccc(C)c1NC(=O)C1c2ccccc2OCC(=O)N1CCCN1CCOCC1 (stereo not drawn)	98	-1	-10	0	/	/
CC1(C)CC(=O)C(N=Nc2ccc(-c3ccccc3)cc2)=C(O)C1	98	0	-6	63*	17	5
Cc1ccc(Cl)cc1N1CCN(C(c2cccnc2)c2nnnn2C2CCCCC2)CC1 (stereo not drawn)	95	0	28	0	/	/
SMILES	ABCB6 inh 2	iPSC survival up	FAS-TE inh	SENP1 FRET inh	SENP1 inh conf	SENP1 kinetic
O=C1C(Cl)=C(Nc2ccccc2O)C(=O)N1CCc1ccccc1	122	0	-16	41*	17	15
CN1CCN(S(=O)(=O)c2cccc(C(=O)Nc3ccc(Br)cc3Br)c2)CC1	92	0	10	-1	/	/
COc1ccccc1Nc1ccc([N+](=O)[O-])cc1N	98	-3	8	49*	29	17
COc1ccc(-c2c(Sc3ccccc3)c3cc(-c4ccc(OC)c(F)c4)ccc3n2C)cc1	92	0	23	30*	-35	4
N#CCSc1ccccc1NC(=O)COC(=O)CCNC(=O)c1ccc([N+](=O)[O-])cc1	177	0	1	32*	8	6
CCOc1cc(/C=C2\SC(=S)N(NS(=O)(=O)c3ccccc3)C2=O)ccc1O	109	1	-3	82*	124*	70*
O=C1c2cccc3cc([N+](=O)[O-])cc(c23)C(=O)N1c1ccccc1O	115	-2	0	40*	18	10
Brc1ccc(-c2nc3ncccn3c2Nc2ccc3c(c2)OCCO3)o1	97	-1	-6	35*	9	3
COc1ccc(O)c(/C=N/n2c(-c3ccco3)csc2=Nc2cccnc2)c1	96	-2	-10	42*	29*	19
CN1/C(=C/C=C(C#N)C#N)C=Cc2ccccc21	106	0	-66	97*	9	9
Cc1cccc(-c2c3c(=O)n(C)c(=O)n(C)c3c3cccnn23)c1	95	-1	1	62*	30*	28
CCCc1ccc(OCc2ccc(C(=O)N3CCSCC3)o2)cc1	97	1	23	3	/	/
Cc1cc(C)cc(C(=O)NCC(=O)OCC(=O)Nc2cccnc2Cl)c1	96	-1	-8	1	/	/
COc1ccc(NC2=Nc3cccc4cccc2c34)cc1OC	97	0	-6	70*	29	12
O=C(COc1ncnc2ccccc12)Nc1cccc([N+](=O)[O-])c1	98	0	20	2	/	/
COc1ccccc1C(=O)N/C(=C\c1cn(S(=O)(=O)N(C)C)c2ccccc12)C(=O)NCCN1CCOCC1	96	0	-1	0	/	/
COc1ncnc2c1ncn2CC1COC(C)(C)O1 (stereo not drawn)	98	1	-6	0	/	/
CSc1nnc2c(=O)[nH]c(=O)n(C)c2n1	150	3	-7	0	/	/
O=C(CC1C(=O)NCCN1Cc1cccc(F)c1F)NCCCC1CCCC1 (stereo not drawn)	100	-1	18	-9	/	/
O=C1C=C(O)c2cccc3cccc1c23	89	0	-4	45*	66*	42*
CCN1C(=O)[C@H]2[C@@H](c3ccc(C)cc3)N3C(=O)N(c4cccc(C)c4)C(=O)[C@@]3(Cc3ccccc3)[C@H]2C1=O	98	-2	4	4	/	/
C(=N\NC1=Nc2cccc3cccc1c23)/c1ccccc1	140	-2	19	-20	/	/
O=C1CC(N(CCc2ccccc2)C(=S)Nc2ccccc2)C(=O)N1c1ccccc1 (stereo not drawn)	112	0	29	2	/	/
